Measured values taken from ChEMBL document CHEMBL3407461 (J Med Chem, 2014).
Converted amounts (≈) assume the structure as drawn. The source made the active and inactive calls.

Experiments:
[1] = target: T1, Adenosine receptor A1 (Homo sapiens) (UniProt P30542); experiment: Displacement of [3H]R-PIA from human recombinant A1 adenosine receptor expressed in CHO cells at 10 uM after 60 mins by liquid scintillation counting; type: cell-based
T1 sequence (whole entry): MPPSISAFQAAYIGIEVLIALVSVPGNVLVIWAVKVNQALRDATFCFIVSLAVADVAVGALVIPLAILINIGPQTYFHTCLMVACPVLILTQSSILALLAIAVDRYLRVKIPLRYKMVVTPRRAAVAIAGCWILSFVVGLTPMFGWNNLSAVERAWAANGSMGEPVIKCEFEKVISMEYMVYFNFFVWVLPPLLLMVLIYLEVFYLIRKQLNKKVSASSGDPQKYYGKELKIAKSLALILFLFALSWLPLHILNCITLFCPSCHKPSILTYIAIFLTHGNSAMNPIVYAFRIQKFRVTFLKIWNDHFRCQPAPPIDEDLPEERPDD

[2] = target: Adenosine receptor A2a (Homo sapiens) (UniProt P29274); experiment: Displacement of [3H]CGS21680 from human recombinant A2A adenosine receptor expressed in HEK293 cells at 10 uM after 60 mins by liquid scintillation counting; type: cell-based
[3] = target: Adenosine receptor A2a (Mus musculus) (UniProt Q60613); experiment: Displacement of [3H]CGS21680 from mouse A2A adenosine receptor expressed in HEK293 cells at 10 uM after 60 mins by liquid scintillation counting; type: cell-based
Mus musculus [4] = experiment: Antinociceptive activity in chronic constriction injury neutropathic pain CD-1 mouse model assessed as time for peak protection at 3 umol/kg, po; type: functional
How it was run: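 Male CD-1 mice (25−30 g), chronic constriction injury of left sciatic nerve (Bennett model) under isoflurane. Dosed by gavage (3 μmol/kg, 0.2 mL) at peak mechano-allodynia on day 7; vehicle 10% DMSO in 0.5% methylcellulose. Paw withdrawal threshold (g) measured on the ipsilateral hind paw from 30 min to 5 h post dose. Expressed as % reversal, mean ± SEM over n animals.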

Mus musculus [5] = experiment: Antinociceptive activity in chronic constriction injury neutropathic pain CD-1 mouse model assessed as maximum protection on ipsilateral hind paw at 3 umol/kg, po after 30 mins to 5 hrs post dose relative to control; type: functional; details: CD-1, po
Mus musculus [6] = experiment: Antinociceptive activity in chronic constriction injury neutropathic pain CD-1 mouse model at 3 umol/kg, po after 3 hrs post dose relative to control; type: functional
[7] = Aqueous solubility of the compound at pH 7.4 by pION Method; type: physicochemical; details: buffer
[8] = Half life of the compound in simulated gastric fluid at pH 1.6; type: ADME; details: simulated gi fluid
[9] = Half life of the compound in simulated intestinal fluid at pH 6.5; type: ADME; details: simulated gi fluid
Plasma [10] = experiment: Fraction unbound in human plasma at 10 uM after 5 hrs by LC-MS/MS analysis; type: ADME, cell-free
Plasma [11] = experiment: Fraction unbound in rat plasma at 10 uM after 5 hrs by LC-MS/MS analysis; type: ADME, cell-free
Plasma [12] = experiment: Fraction unbound in mouse plasma at 10 uM after 5 hrs by LC-MS/MS analysis; type: ADME, cell-free
Cytochrome P450 1A2 = target: T2, Cytochrome P450 1A2 (Homo sapiens, UniProt P05177); experiment: Inhibition of CYP1A2 in human microsomes preincubated for 5 mins before substrate addition measured after 10 mins by LC/MS/MS analysis; type: ADME
T2 sequence (P05177 whole entry): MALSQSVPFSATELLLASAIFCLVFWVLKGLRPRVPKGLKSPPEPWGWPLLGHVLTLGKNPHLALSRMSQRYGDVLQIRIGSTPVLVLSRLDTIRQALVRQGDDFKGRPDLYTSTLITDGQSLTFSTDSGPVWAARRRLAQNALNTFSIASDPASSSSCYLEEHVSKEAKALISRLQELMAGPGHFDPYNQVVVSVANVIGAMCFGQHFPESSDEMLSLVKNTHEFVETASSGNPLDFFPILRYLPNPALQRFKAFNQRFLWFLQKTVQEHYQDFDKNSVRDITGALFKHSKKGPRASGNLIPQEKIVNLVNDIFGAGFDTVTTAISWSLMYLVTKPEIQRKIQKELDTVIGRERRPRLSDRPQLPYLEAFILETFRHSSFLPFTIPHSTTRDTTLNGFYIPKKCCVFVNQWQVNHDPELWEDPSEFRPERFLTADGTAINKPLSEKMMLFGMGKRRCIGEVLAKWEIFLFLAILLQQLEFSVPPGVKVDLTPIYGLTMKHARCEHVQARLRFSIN

Cytochrome P450 2C9 = Cytochrome P450 2C9 (Homo sapiens, UniProt P11712); experiment: Inhibition of CYP2C9 in human microsomes preincubated for 5 mins before substrate addition measured after 10 mins by LC/MS/MS analysis; type: ADME
Cytochrome P450 2C19 = Cytochrome P450 2C19 (Homo sapiens, UniProt P33261); experiment: Inhibition of CYP2C19 in human microsomes preincubated for 5 mins before substrate addition measured after 10 mins by LC/MS/MS analysis; type: ADME
Cytochrome P450 2D6 = Cytochrome P450 2D6 (Homo sapiens, UniProt P10635); experiment: Inhibition of CYP2D6 in human microsomes preincubated for 5 mins before substrate addition measured after 10 mins by LC/MS/MS analysis; type: ADME
Cytochrome P450 3A4 = Cytochrome P450 3A4 (Homo sapiens, UniProt P08684); experiment: Inhibition of CYP3A4 in human microsomes preincubated for 5 mins before substrate addition measured after 10 mins by LC/MS/MS analysis; type: ADME
CYP1A2 = CYP1A2 (Homo sapiens, UniProt P05177); experiment: Inhibition of CYP1A2 in human microsomes preincubated at 10 uM for 5 mins before substrate addition measured after 10 mins by LC/MS/MS analysis; type: ADME
CYP2C9 = CYP2C9 (Homo sapiens, UniProt P11712); experiment: Inhibition of CYP2C9 in human microsomes preincubated at 10 uM for 5 mins before substrate addition measured after 10 mins by LC/MS/MS analysis; type: ADME
CYP2C19 = CYP2C19 (Homo sapiens, UniProt P33261); experiment: Inhibition of CYP2C19 in human microsomes preincubated at 10 uM for 5 mins before substrate addition measured after 10 mins by LC/MS/MS analysis; type: ADME
CYP2D6 = CYP2D6 (Homo sapiens, UniProt P10635); experiment: Inhibition of CYP2D6 in human microsomes preincubated at 10 uM for 5 mins before substrate addition measured after 10 mins by LC/MS/MS analysis; type: ADME
CYP3A4 = CYP3A4 (Homo sapiens, UniProt P08684); experiment: Inhibition of CYP3A4 in human microsomes preincubated at 10 uM for 5 mins before substrate addition measured after 10 mins by LC/MS/MS analysis; type: ADME
Liver microsome [13] = experiment: Half life in rat liver microsomes at 100 uM by LC-MS/MS analysis; type: ADME
Liver microsome [14] = experiment: Half life in human liver microsomes at 100 uM by LC-MS/MS analysis; type: ADME
Liver = experiment: Half life in mouse liver microsomes at 100 uM by LC-MS/MS analysis; type: ADME
Liver microsome [15] = experiment: Intrinsic clearance in human liver microsomes assessed per mg protein at 100 uM by LC-MS/MS analysis; type: ADME
hERG (KCNH2) = hERG (KCNH2) (Homo sapiens, UniProt Q12809); experiment: Inhibition of human ERG at 10 uM by PDSP screening
[16] = target: T3, Adenosine receptor A1 (Mus musculus) (UniProt Q60612); experiment: Displacement of [125I]I-AB-MECA from mouse A1 adenosine receptor expressed in HEK293 cells at 10 uM after 60 mins by liquid scintillation counting
T3 sequence (whole entry): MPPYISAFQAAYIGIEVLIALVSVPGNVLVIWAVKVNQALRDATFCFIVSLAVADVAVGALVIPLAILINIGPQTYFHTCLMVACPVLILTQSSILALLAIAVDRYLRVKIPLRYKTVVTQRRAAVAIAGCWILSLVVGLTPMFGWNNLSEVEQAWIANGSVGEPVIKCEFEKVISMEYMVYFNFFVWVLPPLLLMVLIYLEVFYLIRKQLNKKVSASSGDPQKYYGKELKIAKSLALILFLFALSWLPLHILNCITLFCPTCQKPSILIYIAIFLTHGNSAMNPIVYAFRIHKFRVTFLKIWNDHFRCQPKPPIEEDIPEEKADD

Adenosine receptor A3 = Adenosine receptor A3 (Mus musculus, UniProt Q61618); experiment: Displacement of [125I]I-AB-MECA from mouse A3 adenosine receptor expressed in HEK293 cells after 60 mins by liquid scintillation counting; type: cell-based
CHO [17] = experiment: Selectivity ratio of Ki for mouse A3 adenosine receptor expressed in HEK293 cells to Ki for human recombinant A3 adenosine receptor expressed in CHO cells; type: cell-based
[18] = target: Voltage-gated inwardly rectifying potassium channel KCNH2 (Homo sapiens, UniProt Q12809); experiment: Inhibition of human ERG by PDSP screening
CHO [19] = experiment: Selectivity ratio of IC50 for human ERG to IC50 for human recombinant A3 adenosine receptor expressed in CHO cells; type: cell-based
[20] = Permeability across apical to basolateral side of human Caco2 cells expressing P-gp; type: ADME, cell-based; details: caco-2
[21] = target: T4, Adenosine receptor A3 (Mus musculus) (UniProt Q61618); experiment: Agonist activity at mouse A3 adenosine receptor expressed in HEK293 cells assessed as inhibition of forskolin-stimulated cAMP production after 15 mins relative to control; type: functional, cell-based
T4 sequence (whole entry): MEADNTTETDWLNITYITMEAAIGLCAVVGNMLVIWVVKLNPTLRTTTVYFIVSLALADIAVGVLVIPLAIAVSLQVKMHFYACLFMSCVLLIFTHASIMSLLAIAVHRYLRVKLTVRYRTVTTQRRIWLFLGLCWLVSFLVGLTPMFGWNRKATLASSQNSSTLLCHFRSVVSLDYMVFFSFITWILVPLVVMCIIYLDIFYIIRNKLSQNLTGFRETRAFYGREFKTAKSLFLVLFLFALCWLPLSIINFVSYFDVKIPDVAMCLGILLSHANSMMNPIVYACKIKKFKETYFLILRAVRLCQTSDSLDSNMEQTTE
How it was run: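 2 × 10^5 cells/tube, coincubated with forskolin 10 μM plus ligand for 15 min at 37 °C with shaking. Stopped with HCl. cAMP in supernatant measured by competitive binding.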

[22] = target: Translocator protein (Homo sapiens) (UniProt P30536); experiment: Binding affinity to TSPO (unknown origin) by PDSP screening
[23] = target: Sigma non-opioid intracellular receptor 1 (Homo sapiens) (UniProt Q99720); experiment: Binding affinity to sigma1 receptor (unknown origin) by PDSP screening
Homo sapiens = species on record: Homo sapiens; experiment: Binding affinity to sigma2 receptor (unknown origin) by PDSP screening

Cytochrome P450 2C19, sequence (P33261 whole entry): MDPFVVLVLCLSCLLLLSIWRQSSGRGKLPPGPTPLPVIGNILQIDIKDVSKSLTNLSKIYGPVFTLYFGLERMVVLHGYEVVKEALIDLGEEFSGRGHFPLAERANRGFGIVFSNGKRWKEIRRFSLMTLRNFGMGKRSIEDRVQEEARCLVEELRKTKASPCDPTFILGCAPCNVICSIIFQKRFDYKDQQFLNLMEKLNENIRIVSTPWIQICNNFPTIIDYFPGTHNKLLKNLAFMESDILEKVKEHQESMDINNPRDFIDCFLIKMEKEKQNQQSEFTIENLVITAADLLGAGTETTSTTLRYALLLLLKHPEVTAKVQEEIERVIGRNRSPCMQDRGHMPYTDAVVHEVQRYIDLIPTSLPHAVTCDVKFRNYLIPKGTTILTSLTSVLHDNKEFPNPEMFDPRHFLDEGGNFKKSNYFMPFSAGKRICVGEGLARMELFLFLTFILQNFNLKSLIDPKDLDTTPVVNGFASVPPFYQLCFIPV
Cytochrome P450 2C9, sequence (P11712 whole entry): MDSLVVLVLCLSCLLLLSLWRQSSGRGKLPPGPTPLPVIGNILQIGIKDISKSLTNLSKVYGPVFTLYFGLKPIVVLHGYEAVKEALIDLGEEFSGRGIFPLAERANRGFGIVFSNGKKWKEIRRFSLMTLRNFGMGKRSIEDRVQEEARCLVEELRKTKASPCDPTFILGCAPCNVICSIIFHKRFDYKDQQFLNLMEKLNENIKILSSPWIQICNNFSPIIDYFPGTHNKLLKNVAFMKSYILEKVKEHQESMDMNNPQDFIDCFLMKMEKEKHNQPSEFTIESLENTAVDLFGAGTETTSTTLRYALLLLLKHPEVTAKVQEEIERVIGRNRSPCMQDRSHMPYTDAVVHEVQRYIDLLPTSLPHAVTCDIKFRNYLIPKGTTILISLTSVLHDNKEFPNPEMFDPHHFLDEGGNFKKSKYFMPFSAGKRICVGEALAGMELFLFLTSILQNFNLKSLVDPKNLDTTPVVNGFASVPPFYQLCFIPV
Adenosine receptor A2a (Mus musculus), sequence (Q60613 whole entry): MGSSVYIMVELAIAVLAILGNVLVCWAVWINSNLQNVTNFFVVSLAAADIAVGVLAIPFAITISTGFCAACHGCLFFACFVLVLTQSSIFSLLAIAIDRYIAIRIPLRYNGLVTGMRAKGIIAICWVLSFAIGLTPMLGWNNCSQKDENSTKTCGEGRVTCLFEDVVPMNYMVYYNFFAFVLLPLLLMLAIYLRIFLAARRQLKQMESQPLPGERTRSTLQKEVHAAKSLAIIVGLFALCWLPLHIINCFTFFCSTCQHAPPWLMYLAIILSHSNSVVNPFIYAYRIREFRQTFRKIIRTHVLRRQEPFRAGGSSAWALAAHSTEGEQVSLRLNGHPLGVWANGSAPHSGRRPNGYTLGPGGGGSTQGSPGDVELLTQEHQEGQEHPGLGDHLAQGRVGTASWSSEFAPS
Cytochrome P450 2D6, sequence (P10635 whole entry): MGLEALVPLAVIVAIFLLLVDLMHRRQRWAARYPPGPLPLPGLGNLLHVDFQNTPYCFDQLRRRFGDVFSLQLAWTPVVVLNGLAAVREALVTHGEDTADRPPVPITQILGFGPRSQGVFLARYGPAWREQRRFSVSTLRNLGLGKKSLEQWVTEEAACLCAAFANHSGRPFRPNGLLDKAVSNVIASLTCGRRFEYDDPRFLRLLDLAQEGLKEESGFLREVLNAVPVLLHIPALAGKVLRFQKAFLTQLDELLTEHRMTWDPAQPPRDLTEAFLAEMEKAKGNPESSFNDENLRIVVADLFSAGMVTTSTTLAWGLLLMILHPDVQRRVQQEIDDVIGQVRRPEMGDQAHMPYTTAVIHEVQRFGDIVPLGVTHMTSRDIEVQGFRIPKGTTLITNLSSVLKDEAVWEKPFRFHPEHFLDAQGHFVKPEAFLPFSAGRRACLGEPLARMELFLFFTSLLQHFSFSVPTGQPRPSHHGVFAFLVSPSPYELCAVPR
Cytochrome P450 3A4, sequence (P08684 whole entry): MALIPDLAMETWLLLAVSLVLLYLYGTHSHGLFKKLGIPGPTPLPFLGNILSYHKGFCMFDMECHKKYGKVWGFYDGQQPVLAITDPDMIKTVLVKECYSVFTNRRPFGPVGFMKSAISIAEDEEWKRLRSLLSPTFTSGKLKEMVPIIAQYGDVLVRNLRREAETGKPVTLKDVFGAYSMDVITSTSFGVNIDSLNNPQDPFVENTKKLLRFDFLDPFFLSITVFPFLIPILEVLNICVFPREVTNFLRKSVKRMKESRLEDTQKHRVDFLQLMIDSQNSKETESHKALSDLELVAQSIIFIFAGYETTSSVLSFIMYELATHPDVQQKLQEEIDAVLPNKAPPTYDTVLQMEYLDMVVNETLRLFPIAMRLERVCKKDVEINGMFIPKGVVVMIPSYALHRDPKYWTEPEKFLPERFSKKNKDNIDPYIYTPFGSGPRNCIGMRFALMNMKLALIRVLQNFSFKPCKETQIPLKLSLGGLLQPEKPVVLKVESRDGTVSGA
Adenosine receptor A2a (Homo sapiens), sequence (P29274 whole entry): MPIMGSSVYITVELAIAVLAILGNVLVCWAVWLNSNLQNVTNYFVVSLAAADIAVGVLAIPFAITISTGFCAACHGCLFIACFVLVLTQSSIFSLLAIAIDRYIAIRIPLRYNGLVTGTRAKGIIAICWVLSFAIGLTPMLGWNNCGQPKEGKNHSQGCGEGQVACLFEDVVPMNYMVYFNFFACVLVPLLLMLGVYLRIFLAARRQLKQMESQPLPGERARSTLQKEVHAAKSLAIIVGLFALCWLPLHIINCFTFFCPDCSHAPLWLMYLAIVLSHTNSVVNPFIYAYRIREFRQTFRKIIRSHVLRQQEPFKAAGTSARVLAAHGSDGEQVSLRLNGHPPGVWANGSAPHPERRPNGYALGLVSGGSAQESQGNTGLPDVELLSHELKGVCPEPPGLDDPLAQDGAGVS
hERG (KCNH2), sequence (Q12809 whole entry): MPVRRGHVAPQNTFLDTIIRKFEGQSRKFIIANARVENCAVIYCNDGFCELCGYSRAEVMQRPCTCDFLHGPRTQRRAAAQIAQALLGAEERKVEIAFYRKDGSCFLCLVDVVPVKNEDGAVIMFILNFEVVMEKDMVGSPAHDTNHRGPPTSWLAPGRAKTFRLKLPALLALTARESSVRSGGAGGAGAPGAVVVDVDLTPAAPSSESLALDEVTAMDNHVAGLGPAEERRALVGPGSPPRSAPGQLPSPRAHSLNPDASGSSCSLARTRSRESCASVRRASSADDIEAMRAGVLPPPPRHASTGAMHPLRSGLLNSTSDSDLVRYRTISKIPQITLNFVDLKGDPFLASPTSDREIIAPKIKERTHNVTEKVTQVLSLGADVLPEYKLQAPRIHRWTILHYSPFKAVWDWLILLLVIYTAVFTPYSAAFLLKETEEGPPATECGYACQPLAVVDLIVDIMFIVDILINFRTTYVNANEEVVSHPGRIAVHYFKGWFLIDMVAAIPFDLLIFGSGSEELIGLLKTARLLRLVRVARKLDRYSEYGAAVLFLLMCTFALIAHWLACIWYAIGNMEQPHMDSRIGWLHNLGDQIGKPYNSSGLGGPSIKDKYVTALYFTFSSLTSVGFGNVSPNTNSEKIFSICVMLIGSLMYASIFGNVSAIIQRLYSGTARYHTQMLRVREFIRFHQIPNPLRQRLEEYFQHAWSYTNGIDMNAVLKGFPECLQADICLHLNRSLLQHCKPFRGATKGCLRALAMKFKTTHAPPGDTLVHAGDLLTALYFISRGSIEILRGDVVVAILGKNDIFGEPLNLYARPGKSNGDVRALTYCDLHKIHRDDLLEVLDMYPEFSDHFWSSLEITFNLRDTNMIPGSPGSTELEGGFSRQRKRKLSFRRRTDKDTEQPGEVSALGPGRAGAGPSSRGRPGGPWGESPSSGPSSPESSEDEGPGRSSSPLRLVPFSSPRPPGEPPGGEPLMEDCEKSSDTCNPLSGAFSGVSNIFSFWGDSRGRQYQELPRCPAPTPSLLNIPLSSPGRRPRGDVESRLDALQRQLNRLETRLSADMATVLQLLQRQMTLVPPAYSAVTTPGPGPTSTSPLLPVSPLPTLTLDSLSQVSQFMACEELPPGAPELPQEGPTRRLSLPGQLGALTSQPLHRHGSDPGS
CYP2C19, sequence (P33261 whole entry): as the sequence (P33261 whole entry) above
CYP2C9, sequence (P11712 whole entry): as the sequence (P11712 whole entry) above
CYP2D6, sequence (P10635 whole entry): as the sequence (P10635 whole entry) above

Structure (SMILES) | inhibition [1] [%] | inhibition [2] [%] | inhibition [3] [%] | Time (Mus musculus [4]) [h] | Emax at 3 µmol/kg (Mus musculus [5]) [%] | Activity (Mus musculus [6]) [%] | IC50 (Cytochrome P450 1A2) [µM] | IC50 (Cytochrome P450 2C9) [µM] | IC50 (Cytochrome P450 2C19) [µM] | IC50 (Cytochrome P450 2D6) [µM] | IC50 (Cytochrome P450 3A4) [µM] | CLH (Liver microsome [15]) [µL/min] | inhibition at 10 µM (hERG (KCNH2)) [%] | inhibition [16] [%] | IC50 [18] [µM] | permeability [20] | Imax [21] [%] | also measured
CNC(=O)[C@@]12C[C@@H]1[C@@H](n1cnc3c(NC)nc(C#Cc4ccc(Br)s4)nc31)[C@H](O)[C@@H]2O | 18 | 19 | 10 | 1 | 100 | 48.7 | > 7 | > 7 | > 7 | 7.4 | > 7 | 3.38 |  |  |  |  |  | solubility [7]: 15.6 µg/mL (≈ 31 µM); t1/2 [8]: > 8 h; t1/2 [9]: > 8 h; Fu (Plasma [10]): 2.67%; Fu (Plasma [11]): 4.04%; Fu (Plasma [12]): 2.75%; inhibition at 10 min, 10 µM (CYP1A2): 15%; inhibition at 10 min, 10 µM (CYP2C9): 24.2%; inhibition at 10 min, 10 µM (CYP2C19): 34%; inhibition at 10 min, 10 µM (CYP2D6): 57.5%; inhibition at 10 min, 10 µM (CYP3A4): 3.1%; t1/2 (Liver microsome [13]): 1.52 h; t1/2 (Liver microsome [14]): 3.42 h; t1/2 (Liver): 1.6 h
CNC(=O)[C@@]12C[C@@H]1[C@@H](n1cnc3c(NC)nc(C#Cc4cnn(C)c4)nc31)[C@H](O)[C@@H]2O | 35 | 12 | 16 | 1 | 87.3 |  |  |  |  |  |  |  | 28 | 72 |  |  |  | 
CNC(=O)[C@@]12C[C@@H]1[C@@H](n1cnc3c(NC)nc(C#Cc4ccc(F)c(F)c4)nc31)[C@H](O)[C@@H]2O |  |  |  | 1 | 99 | 28.7 |  |  |  |  |  |  |  |  | 27 |  |  | Ki (Adenosine receptor A3): 0.086 µM; Ratio Ki (CHO [17]): > 30; Ratio IC50 (CHO [19]): > 10000
CNC(=O)[C@@]12C[C@@H]1[C@@H](n1cnc3c(NC)nc(C#Cc4ccco4)nc31)[C@H](O)[C@@H]2O | 30 | 18 | 17 | 1 | 100 | 27.6 |  |  |  |  |  |  | 21 | 59 |  | permeable |  | 
CNC(=O)[C@@]12C[C@@H]1[C@@H](n1cnc3c(NC)nc(C#Cc4cnccn4)nc31)[C@H](O)[C@@H]2O | 37 | 25 | 12 | 1 | 100 |  | > 10 | > 10 | > 10 | > 10 | > 10 | 2.99 |  |  |  | impermeable | 30 | 
CNC(=O)[C@@]12C[C@@H]1[C@@H](n1cnc3c(NC)nc(C#Cc4ccc(Cl)s4)nc31)[C@H](O)[C@@H]2O | 6 | 24 | 7 | 0.5 | 93.3 | 82.8 | > 10 | > 10 | > 10 | > 10 | > 10 | 3.69 |  | 38 | 12.9 | permeable | 35 | Activity [22]: Active; Activity [23]: Active; Activity (Homo sapiens): Active
